NRP1-CendR mod: NRP-1/CendR interaction modulation; 360,000 compounds, 0.85% hits; FAM-RPARPAR peptide binding to NRP-1, fluorescence polarization; inhibition, % at 25 µM;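 active = inhibition or corrected inhibition above about 18%, plus a signal ratio from 0.5 to 1.5, limit read from the data, passing the limit was not always enough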
PLCg1 inh: PLC-gamma1 (human) inhibition, primary screen; P19174; purified PLC-gamma1, fluorogenic substrate, fluorescence; inhibition, % at 12.2 µM; 370,000 compounds, 0.84% hits; AID 720700; in the data active = inhibition above about 9.5%
KLK7 zymogen act: proKLK7 (human) activation, primary screen | P49862 | purified proKLK7, EDANS-DABCYL substrate fluorescence; 100% is mature enzyme control, 0% vehicle | activation, % at 7 µM | 370,000 compounds, 0.9% hits;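 active = activation above the mean of all tested compounds plus 3 SD, computed per campaign excluding outliers beyond control limits, cut at about 13% in these data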
Target sequence (P49862 whole entry, looked up): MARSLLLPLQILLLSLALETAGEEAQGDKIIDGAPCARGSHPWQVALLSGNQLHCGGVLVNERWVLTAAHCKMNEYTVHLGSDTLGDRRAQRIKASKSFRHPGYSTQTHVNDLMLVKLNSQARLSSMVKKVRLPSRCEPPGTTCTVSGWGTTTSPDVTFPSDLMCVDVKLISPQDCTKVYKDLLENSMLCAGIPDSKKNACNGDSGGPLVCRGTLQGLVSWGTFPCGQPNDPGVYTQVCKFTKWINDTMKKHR
PLCb3 inh: PLC-beta3 (human) inhibition, primary screen | Purified PLC-beta3, fluorogenic substrate, fluorescence | inhibition, % at 12.2 µM | 370,000 compounds, 0.18% hits;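 also: 0% = median of compound wells on plate and 100% = full blocker control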
Tn6 DDE FP: DD(E)-Tn6 binding inhibition, primary FP screen | Fibrin DD(E) TRITC-Tn6 fluorescence polarization displacement | inhibition, % at 8.3 µM | P02675 | 370,000 compounds, 0.21% hits;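 active = inhibition above a per-campaign cutoff: mean of compounds within control limits plus 3 SD, cut at about 15% in these data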;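 also: 0% = median of all compound wells on the plate and 100% = blocking peptide control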
Tn7 DDE FP: DD(E)-Tn7 binding inhibition, primary FP screen; P02675; FP displacement of FITC-Tn7 peptide from fibrin DD(E); 0% = median of compound wells per plate; 370,000 compounds, 0.13% hits; inhibition, % at 8.3 µM;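 active = inhibition above the mean of compounds falling within the control limits plus 3 SD of them, cut at about 14% in these data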;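 also: 0% = plate median of compound wells and 100% = 10 µM Aha-Tn7 peptide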
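Assay system: Human clot-derived fibrin DD(E) complex | Buffer or medium: Tris/NaCl/CaCl2 buffer, pH 7.8 | Repeats: One replicate per compound | Benchmarks: Aha-Tn7 high control | Measure: % inhibition scaled between sample-field median and high-control FP | Schedule: 10 min plus 3 h, room temperature | Signal: Fluorescence polarization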
PLCgamma1 ctr: counter-screen for PLC-beta3 inhibitors: inhibitors of human PLC-gamma1; shares compounds with PLCg1 inh; purified PLC-gamma1, fluorogenic substrate, fluorescence; inhibition, % at 12.3 µM; 3,300 compounds, 3.1% hits; AID 743258; in the data active = inhibition above about 9.5%
PLCbeta3 conf: confirmation of human PLC-beta3 inhibitors | 3,300 compounds, 1% hits | shares compounds with PLCg1 inh | purified PLC-beta3, fluorogenic substrate fluorescence | inhibition, % at 12.3 µM
Active calls of the source: *. Hits are enriched below; roughly 3% of the tested compounds scored in any of these assays. Rule as the data show it, unless noted: active = inhibition above about 11%; inactive = the rest.

Results for O=C(Nc1ccc(Oc2ccccc2)cc1)C1CCCN1S(=O)(=O)c1cccc2cccnc12 (configuration not stated) ?
PLCg1 inh: 0.1; KLK7 zymogen act: 0.6; PLCb3 inh: 1.3; Tn6 DDE FP: 5.8; Tn7 DDE FP: -3.2

How did C[C@H]1COc2cccc(N3CCCC3)c2S(=O)(=O)N1C do in these assays?
PLCg1 inh: -1.8; KLK7 zymogen act: 0.0; PLCb3 inh: -3.5; Tn6 DDE FP: 0.6; Tn7 DDE FP: -5.3

Results for COc1ccc(S[C@]2(C(=O)N3CCN(C(C)=O)CC3)CC(=O)N(C(=O)Nc3ccc(C)c(Cl)c3)[C@@H]2c2ccc(OC)cc2)cc1 ?
PLCg1 inh: 5.0; KLK7 zymogen act: -0.1; PLCb3 inh: 0.6; Tn6 DDE FP: 0.2; Tn7 DDE FP: -3.1

Results for COc1ccccc1NC(=O)COc1ccc(C(=O)OCC(=O)NC(C)(C)C)cc1OC ?
NRP1-CendR mod: 10.8; PLCg1 inh: 12.6*; KLK7 zymogen act: 0.4; PLCb3 inh: 0.5; Tn6 DDE FP: -3.8; Tn7 DDE FP: -5.7; PLCgamma1 ctr: -4.2; PLCbeta3 conf: -3.3

What do the screens show for `COc1cc(C)c(C)cc1S(=O)(=O)N1CCN(Cc2ccc3c(c2)OCO3)CC1`?
NRP1-CendR mod: 4.7; PLCg1 inh: 10.2*; KLK7 zymogen act: 0.3; PLCb3 inh: 10.8*; Tn6 DDE FP: -1.0; Tn7 DDE FP: 6.2; PLCgamma1 ctr: -4.0; PLCbeta3 conf: -0.5

How did CCc1cc(=O)oc2cc(C)c(CN3CCCCC3)c(O)c12 do in these assays?
NRP1-CendR mod: -29.9; PLCg1 inh: -14.3; KLK7 zymogen act: -1.1; PLCb3 inh: -21.6; Tn6 DDE FP: 3.7; Tn7 DDE FP: 12.9

Results for O=C(Nc1cccc(Cl)c1)Nc1sccc1-c1nc2ccccc2s1 ?
NRP1-CendR mod: -37.5; PLCg1 inh: inactive; KLK7 zymogen act: -239.2; PLCb3 inh: inactive; Tn6 DDE FP: -16.3; Tn7 DDE FP: 0.1

Results for Cc1ccc(S(=O)(=O)N2C3CCCCC3O[C@H]2CC(=O)c2ccc(F)cc2)cc1 (some centres not stated) ?
NRP1-CendR mod: -0.1; PLCg1 inh: 11.0*; KLK7 zymogen act: 1.4; PLCb3 inh: -1.0; Tn6 DDE FP: -2.8; Tn7 DDE FP: -8.8; PLCgamma1 ctr: -6.0; PLCbeta3 conf: -4.1

What do the screens show for `O=C(Nn1cnnc1)C1Cc2ccccc2CN1S(=O)(=O)c1ccc(F)cc1` (configuration not stated)?
NRP1-CendR mod: -2.5; PLCg1 inh: 10.4*; KLK7 zymogen act: 0.4; PLCb3 inh: 3.4; Tn6 DDE FP: 0.6; Tn7 DDE FP: -3.2; PLCgamma1 ctr: -1.9; PLCbeta3 conf: -4.1

What do the screens show for `COc1ccc(C(=O)N2CCN(C3CCC(c4ccccc4)CC3)CC2)cc1OC` (configuration not stated)?
NRP1-CendR mod: 10.4; PLCg1 inh: 14.8*; KLK7 zymogen act: -0.3; PLCb3 inh: 5.2; Tn6 DDE FP: -2.1; Tn7 DDE FP: -2.8; PLCgamma1 ctr: -12.5; PLCbeta3 conf: -2.1

Results for Cc1c(CN(C)C(=O)c2ccc(Br)o2)cnn1C ?
NRP1-CendR mod: 0.3; PLCg1 inh: 11.9*; KLK7 zymogen act: -0.1; PLCb3 inh: 4.9; Tn6 DDE FP: -3.8; Tn7 DDE FP: -1.7; PLCgamma1 ctr: -7.3; PLCbeta3 conf: -4.6

What do the screens show for `COc1ccc(C(CC(=O)N2CCCC2)c2ccc(F)cc2)cc1` (configuration not stated)?
NRP1-CendR mod: -9.0; PLCg1 inh: 11.1*; KLK7 zymogen act: -0.7; PLCb3 inh: 2.1; Tn6 DDE FP: 2.8; Tn7 DDE FP: -0.1; PLCgamma1 ctr: 5.4; PLCbeta3 conf: 3.6

How did CCOC(=O)N1CCN(C(=O)Nc2ccc3nccnc3c2)CC1 do in these assays?
NRP1-CendR mod: -5.0; PLCg1 inh: -259.0; KLK7 zymogen act: 5.8; PLCb3 inh: -279.4; Tn6 DDE FP: 0.8; Tn7 DDE FP: 3.5

Results for c1coc(-c2nnc3sc(Cc4cccs4)nn23)c1 ?
NRP1-CendR mod: -14.0; PLCg1 inh: 20.2*; KLK7 zymogen act: -1.7; PLCb3 inh: -9.8; Tn6 DDE FP: -2.4; Tn7 DDE FP: -1.4; PLCgamma1 ctr: -5.7; PLCbeta3 conf: -4.9

What do the screens show for `Cc1ccc(C(NC(N)=O)c2ccccc2)cc1` (configuration not stated)?
NRP1-CendR mod: 13.4; PLCg1 inh: 12.2*; KLK7 zymogen act: 0.6; PLCb3 inh: 4.4; Tn6 DDE FP: 6.1; Tn7 DDE FP: 2.7; PLCgamma1 ctr: -7.9; PLCbeta3 conf: -5.8

Results for C#CCCCN([C@@H](CC(C)C)C(=O)OC)S(=O)(=O)c1ccc(F)cc1Br ?
PLCg1 inh: -2.2; KLK7 zymogen act: 0.0; PLCb3 inh: 0.1; Tn6 DDE FP: -3.8; Tn7 DDE FP: -0.6

How did CC1=CCn2c(=O)c3ccccc3c(=O)n2C1 do in these assays?
NRP1-CendR mod: -10.0; PLCg1 inh: 10.7*; KLK7 zymogen act: -0.2; PLCb3 inh: 1.4; Tn6 DDE FP: -2.9; Tn7 DDE FP: -7.2; PLCgamma1 ctr: 7.8; PLCbeta3 conf: 1.8

What do the screens show for `O=C1C(NS(=O)(=O)c2cccs2)=C(N2CCOCC2)C(=O)c2ccccc21`?
NRP1-CendR mod: -0.2; PLCg1 inh: 9.8*; KLK7 zymogen act: 0.6; PLCb3 inh: -2.3; Tn6 DDE FP: 3.6; Tn7 DDE FP: -3.9; PLCgamma1 ctr: -9.6; PLCbeta3 conf: -6.4

What do the screens show for `COc1ccc(CN(CC#Cc2ccccc2)Cc2ccccc2)c(OC)c1`?
PLCg1 inh: -0.5; KLK7 zymogen act: 1.0; PLCb3 inh: 2.5; Tn6 DDE FP: -10.9; Tn7 DDE FP: -2.9

Results for N#C/C(=C/c1cccc([N+](=O)[O-])c1)C(=O)Nc1ccccc1O ?
NRP1-CendR mod: 3.8; PLCg1 inh: 0.6; KLK7 zymogen act: 0.1; PLCb3 inh: -4.6; Tn6 DDE FP: -3.0; Tn7 DDE FP: -7.8

How did Cn1c(SCCc2ccccc2)nnc1-c1ccco1 do in these assays?
PLCg1 inh: 0.8; KLK7 zymogen act: -0.2; PLCb3 inh: -1.5; Tn6 DDE FP: -3.9; Tn7 DDE FP: 5.3

Results for COc1ccc(CCC(=O)NCc2ccccc2OC)cc1 ?
NRP1-CendR mod: 5.2; PLCg1 inh: 1.0; KLK7 zymogen act: 0.3; PLCb3 inh: -4.0; Tn6 DDE FP: -10.1; Tn7 DDE FP: -5.6

How did CCNC(=S)N/N=C/c1ccc(OCC(=O)Nc2ccc(OC)cc2)c(OC)c1 do in these assays?
NRP1-CendR mod: 1.2; PLCg1 inh: 15.6*; KLK7 zymogen act: -1.4; PLCb3 inh: 16.7*; Tn6 DDE FP: 0.3; Tn7 DDE FP: -5.9; PLCgamma1 ctr: 5.3; PLCbeta3 conf: -0.8

Screening data: PubChem, several laboratories
